{"source": "ChEMBL document CHEMBL3414472", "about": "“Synthesis, SAR, and series evolution of novel oxadiazole-containing 5-lipoxygenase activating protein inhibitors: discovery of 2-[4-(3-{(r)-1-[4-(2-amino-pyrimidin-5-yl)-phenyl]-1-cyclopropyl-ethyl}-[1,2,4]oxadiazol-5-yl)-pyrazol-1-yl]-N,N-dimethyl-acetamide (BI 665915)” (J Med Chem, 2015)", "key": {"[1]": {"assay": "Fraction unbound in human plasma by equilibrium dialysis method", "type": "ADME, cell-free", "in_short": "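Unbound fraction in human plasma determined by equilibrium dialysis, in duplicate.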"}, "[2]": {"assay": "Efflux ratio of permeability across human Caco2 cells", "type": "ADME, cell-based", "details": "Caco-2", "in_short": "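Caco-2 cells were seeded at 1-2 x 10^5 cells/cm2 on 0.4 µm PET filter inserts and cultured 10 to 25 days. Compound in HTP-4 transport buffer was added to the apical or basolateral donor side for A-B or B-A transport. Donor and receiver samples were taken up to 2 h and measured by LC/MS/MS. Each value is from duplicate 6-timepoint curves (0 to 2 h).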"}, "Rattus norvegicus": {"tested_on": "Rattus norvegicus", "assay": "Clearance in rat at 1 mg/kg, iv and 10 mg/kg, po relative to hepatic blood flow", "type": "ADME, organism-based, Liver", "details": "in vivo", "in_short": "(§1)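 iv 1 mg/kg in 70 % PEG; po 10 mg/kg as suspension in 0.5 % methyl cellulose/0.015 % Tween. Blood sampled at 11 timepoints (0, 5, 15, 30 min, 1, 2, 4, 6, 8, 12, 24 h) per dose; mean of n = 3. Clearance expressed as percent of hepatic blood flow.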"}, "[3]": {"assay": "Oral bioavailability in dog at 10 mg/kg", "type": "ADME, organism-based, Canis lupus familiaris", "details": "in vivo", "in_short": "as §1"}, "Cynomolgus monkey": {"tested_on": "Cynomolgus monkey", "assay": "Clearance in cynomolgus monkey at 1 mg/kg, iv and 10 mg/kg, po relative to hepatic blood flow", "type": "ADME, organism-based, Macaca fascicularis, Liver", "details": "in vivo", "in_short": "as §1"}, "[4]": {"assay": "Mean residence time in cynomolgus monkey at 1 mg/kg, iv", "type": "ADME, organism-based, Macaca fascicularis", "parameters": "dose 1 mg/kg, route intravenous", "details": "in vivo", "in_short": "as §1"}, "Mus musculus [5]": {"tested_on": "Mus musculus", "assay": "In vivo inhibition of FLAP in C57BL/6 mouse assessed as LTB4 production in calcimycin-stimulated whole blood at 30 mg/kg, po after 2 hrs by ELISA (reference value: 100 +/- 13.3%)", "type": "functional", "parameters": "scale not given: the % may be the effect or the level left"}, "Mus musculus [6]": {"tested_on": "Mus musculus", "assay": "In vivo inhibition of FLAP in C57BL/6 mouse assessed as LTB4 production in calcimycin-stimulated whole blood at 100 mg/kg, po after 2 hrs by ELISA (reference value: 100 +/- 13.3%)", "type": "functional", "parameters": "scale not given: the % may be the effect or the level left"}, "[7]": {"molecular_target": "T1, Arachidonate 5-lipoxygenase-activating protein (Homo sapiens, UniProt P20292)", "T1 sequence (P20292 whole entry)": "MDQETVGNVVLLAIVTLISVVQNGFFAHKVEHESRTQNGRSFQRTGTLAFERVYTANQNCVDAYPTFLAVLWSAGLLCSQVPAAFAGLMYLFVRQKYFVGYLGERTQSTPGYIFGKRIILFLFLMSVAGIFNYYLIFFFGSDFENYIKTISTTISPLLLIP", "assay": "Inhibition of FLAP in calcimycin-stimulated human whole blood assessed as inhibition of LTB4 synthesis preincubated for 15 mins followed by calcimycin stimulation measured after 30 mins", "in_short": "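Heparinized human volunteer blood preincubated with compound 15 min at 37 °C, 5 % CO2; calcimycin 100 µM final, 30 min at 37 °C; spun 2000 rpm 5 min at 4 °C. Supernatant LTB4 measured by HTRF competition (LTB4-XL665 plus anti-LTB4 cryptate, 2 h room temperature). Geometric mean (n ≥ 3) of duplicate 10-point curves.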"}, "Cytochrome P450 2C9": {"molecular_target": "Cytochrome P450 2C9 (Homo sapiens, UniProt P11712)", "sequence (P11712 whole entry)": "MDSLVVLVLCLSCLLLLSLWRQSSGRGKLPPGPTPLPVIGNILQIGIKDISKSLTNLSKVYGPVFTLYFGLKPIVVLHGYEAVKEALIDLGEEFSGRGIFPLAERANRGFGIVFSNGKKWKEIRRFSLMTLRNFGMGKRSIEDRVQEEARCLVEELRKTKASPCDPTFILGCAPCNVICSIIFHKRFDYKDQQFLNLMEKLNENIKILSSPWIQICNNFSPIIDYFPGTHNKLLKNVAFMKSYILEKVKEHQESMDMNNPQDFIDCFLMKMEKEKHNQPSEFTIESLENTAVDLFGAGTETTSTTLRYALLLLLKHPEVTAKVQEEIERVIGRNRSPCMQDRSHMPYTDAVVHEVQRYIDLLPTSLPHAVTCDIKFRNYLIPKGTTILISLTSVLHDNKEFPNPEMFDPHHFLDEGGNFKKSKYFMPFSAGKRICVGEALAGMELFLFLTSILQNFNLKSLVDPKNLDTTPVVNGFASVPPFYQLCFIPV", "assay": "Inhibition of CYP2C9 in human liver microsomes using dichlofenac as substrate preincubated for 10 mins followed by NADPH addition measured after 6 mins", "type": "ADME", "in_short": "(§2)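 Human liver microsomes (0.05 mg/mL protein) with cocktail substrates: 4 µM diclofenac (2C9), 3 µM dextromethorphan (2D6), 2.5 µM midazolam (3A4). Compound in 0.1 M potassium phosphate pH 7.4 preincubated 10 min at 37 °C; NADPH added, reaction 6 min at 37 °C.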"}, "Cytochrome P450 2D6": {"molecular_target": "Cytochrome P450 2D6 (Homo sapiens, UniProt P10635)", "sequence (P10635 whole entry)": "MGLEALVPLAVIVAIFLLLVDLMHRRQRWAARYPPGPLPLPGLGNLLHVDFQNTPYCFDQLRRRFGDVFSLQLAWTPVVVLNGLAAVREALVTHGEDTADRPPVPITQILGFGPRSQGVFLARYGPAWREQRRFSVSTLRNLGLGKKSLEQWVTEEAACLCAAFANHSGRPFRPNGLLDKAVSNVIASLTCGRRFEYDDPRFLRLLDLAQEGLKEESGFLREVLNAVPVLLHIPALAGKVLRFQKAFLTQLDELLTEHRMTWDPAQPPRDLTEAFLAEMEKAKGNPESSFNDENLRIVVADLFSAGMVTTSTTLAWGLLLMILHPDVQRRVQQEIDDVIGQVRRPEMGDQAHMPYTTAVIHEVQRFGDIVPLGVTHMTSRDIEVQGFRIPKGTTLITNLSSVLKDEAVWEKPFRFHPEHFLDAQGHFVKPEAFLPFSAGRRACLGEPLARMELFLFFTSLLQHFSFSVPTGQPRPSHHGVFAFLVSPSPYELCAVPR", "assay": "Inhibition of CYP2D6 in human liver microsomes using dextromethorphan as substrate preincubated for 10 mins followed by NADPH addition measured after 6 mins", "type": "ADME", "in_short": "as §2"}, "[8]": {"molecular_target": "Prostaglandin G/H synthase 1 (Homo sapiens) (UniProt P23219)", "sequence (P23219 whole entry)": "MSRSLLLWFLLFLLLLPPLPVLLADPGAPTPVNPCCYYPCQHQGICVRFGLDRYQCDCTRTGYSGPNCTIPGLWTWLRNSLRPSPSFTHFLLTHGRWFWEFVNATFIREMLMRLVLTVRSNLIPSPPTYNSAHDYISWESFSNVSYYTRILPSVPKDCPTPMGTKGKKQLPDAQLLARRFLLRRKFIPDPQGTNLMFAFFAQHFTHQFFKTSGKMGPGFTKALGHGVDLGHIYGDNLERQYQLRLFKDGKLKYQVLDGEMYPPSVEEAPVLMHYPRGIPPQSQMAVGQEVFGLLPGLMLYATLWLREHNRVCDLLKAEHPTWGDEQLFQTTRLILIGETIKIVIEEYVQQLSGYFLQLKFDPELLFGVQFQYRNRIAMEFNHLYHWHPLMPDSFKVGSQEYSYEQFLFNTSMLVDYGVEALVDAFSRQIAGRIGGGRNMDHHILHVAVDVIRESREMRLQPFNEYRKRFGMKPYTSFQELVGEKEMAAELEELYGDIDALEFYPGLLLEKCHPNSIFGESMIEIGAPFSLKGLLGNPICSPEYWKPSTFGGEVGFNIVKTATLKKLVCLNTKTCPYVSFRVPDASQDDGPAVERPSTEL", "assay": "Inhibition of cyclooxygenase-1 (unknown origin) at 10 uM relative to control"}, "[9]": {"molecular_target": "T2, Prostaglandin G/H synthase 2 (Homo sapiens) (UniProt P35354)", "T2 sequence (whole entry)": "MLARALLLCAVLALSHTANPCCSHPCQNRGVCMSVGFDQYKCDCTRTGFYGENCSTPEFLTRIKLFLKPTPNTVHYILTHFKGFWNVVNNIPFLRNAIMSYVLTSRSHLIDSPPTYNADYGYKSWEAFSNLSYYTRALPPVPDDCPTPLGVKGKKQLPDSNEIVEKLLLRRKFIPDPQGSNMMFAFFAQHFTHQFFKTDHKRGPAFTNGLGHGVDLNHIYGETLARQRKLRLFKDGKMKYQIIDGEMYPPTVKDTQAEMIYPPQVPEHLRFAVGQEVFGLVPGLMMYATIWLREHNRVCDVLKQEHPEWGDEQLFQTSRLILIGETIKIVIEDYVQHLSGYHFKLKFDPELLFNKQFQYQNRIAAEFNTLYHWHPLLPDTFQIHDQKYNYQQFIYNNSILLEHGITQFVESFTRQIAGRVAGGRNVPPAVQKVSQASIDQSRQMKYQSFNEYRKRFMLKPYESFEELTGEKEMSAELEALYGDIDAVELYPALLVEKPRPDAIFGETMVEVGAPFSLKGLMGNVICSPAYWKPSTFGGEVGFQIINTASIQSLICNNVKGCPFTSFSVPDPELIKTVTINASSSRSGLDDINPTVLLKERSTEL", "assay": "Inhibition of cycloxygenase-2 (unknown origin) at 10 uM relative to control"}, "[10]": {"molecular_target": "T3, Cytosolic phospholipase A2 (Homo sapiens) (UniProt P47712)", "T3 sequence (whole entry)": "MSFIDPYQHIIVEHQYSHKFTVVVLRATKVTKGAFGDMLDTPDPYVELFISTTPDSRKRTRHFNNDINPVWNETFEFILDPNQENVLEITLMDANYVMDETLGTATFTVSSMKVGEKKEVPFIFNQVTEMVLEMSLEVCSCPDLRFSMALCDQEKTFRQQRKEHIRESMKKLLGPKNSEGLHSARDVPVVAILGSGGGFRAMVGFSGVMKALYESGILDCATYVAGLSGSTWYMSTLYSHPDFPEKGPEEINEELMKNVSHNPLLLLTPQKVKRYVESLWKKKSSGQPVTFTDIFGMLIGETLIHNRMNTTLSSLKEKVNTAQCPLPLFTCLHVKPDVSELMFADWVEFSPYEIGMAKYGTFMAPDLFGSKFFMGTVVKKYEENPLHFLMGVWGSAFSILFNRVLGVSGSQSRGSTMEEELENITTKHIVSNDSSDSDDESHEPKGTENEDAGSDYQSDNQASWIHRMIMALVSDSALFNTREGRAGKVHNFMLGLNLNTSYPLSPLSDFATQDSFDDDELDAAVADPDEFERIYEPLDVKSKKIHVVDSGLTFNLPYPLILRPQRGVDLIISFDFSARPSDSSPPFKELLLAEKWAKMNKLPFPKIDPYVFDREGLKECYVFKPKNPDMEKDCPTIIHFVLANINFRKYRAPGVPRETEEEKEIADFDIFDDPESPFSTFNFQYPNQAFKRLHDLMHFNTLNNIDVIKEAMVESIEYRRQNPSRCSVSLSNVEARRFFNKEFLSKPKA", "assay": "Inhibition of phospholipase A2 (unknown origin) at 10 uM relative to control"}}}
{"smiles": "CN(C)C(=O)Cn1cc(-c2nc([C@@](C)(c3ccc(-c4cnc(N)nc4)cc3)C3CC3)no2)cn1", "note": "[BI 665915]", "values": [{"measurement": "fraction unbound", "setting": "[1]", "result": 0.047}, {"measurement": "efflux ratio", "setting": "[2]", "result": 1.9}, {"measurement": "CL", "setting": "Rattus norvegicus", "result": 7, "unit": "%"}, {"measurement": "bioavailability", "setting": "[3]", "result": 58, "unit": "%"}, {"measurement": "CL", "setting": "Cynomolgus monkey", "result": 3.6, "unit": "%"}, {"measurement": "MRT", "setting": "[4]", "result": 4.8, "unit": "h"}, {"measurement": "Activity", "setting": "Mus musculus [5]", "result": 22.2, "unit": "%"}, {"measurement": "Activity", "setting": "Mus musculus [6]", "result": 5.1, "unit": "%"}, {"measurement": "IC50", "setting": "[7]", "result": 0.045, "unit": "µM"}, {"measurement": "IC50", "setting": "Cytochrome P450 2C9", "result": "> 30", "unit": "µM"}, {"measurement": "IC50", "setting": "Cytochrome P450 2D6", "result": "> 30", "unit": "µM"}, {"measurement": "inhibition", "setting": "[8]", "result": "< 50", "unit": "%"}, {"measurement": "inhibition", "setting": "[9]", "result": "< 50", "unit": "%"}, {"measurement": "inhibition", "setting": "[10]", "result": "< 50", "unit": "%"}]}
